# Starred links: 1 amine or outer side, 2 acyl side, 3 side chain; linkers in the order of their positions; H or OH if unused. Non-standard residues stand in square brackets, D forms with d. Residues, ends and D or L forms follow the SMILES beside them. X1 = O=C([C@@H](Cc1cccc(C(F)(F)S(=O)(=O)O)c1)N[*:1])[*:2]; X3 = O=C([C@@H](Cc1cccc(C(F)(F)P(=O)(O)O)c1)N[*:1])[*:2]; X2 = O=C([C@@H](Cc1cccc(CS(=O)(=O)O)c1)N[*:1])[*:2]
# Molecular target: T1, Tyrosine-protein phosphatase non-receptor type 1 (Homo sapiens, UniProt P18031)
# T1 sequence (P18031 whole entry): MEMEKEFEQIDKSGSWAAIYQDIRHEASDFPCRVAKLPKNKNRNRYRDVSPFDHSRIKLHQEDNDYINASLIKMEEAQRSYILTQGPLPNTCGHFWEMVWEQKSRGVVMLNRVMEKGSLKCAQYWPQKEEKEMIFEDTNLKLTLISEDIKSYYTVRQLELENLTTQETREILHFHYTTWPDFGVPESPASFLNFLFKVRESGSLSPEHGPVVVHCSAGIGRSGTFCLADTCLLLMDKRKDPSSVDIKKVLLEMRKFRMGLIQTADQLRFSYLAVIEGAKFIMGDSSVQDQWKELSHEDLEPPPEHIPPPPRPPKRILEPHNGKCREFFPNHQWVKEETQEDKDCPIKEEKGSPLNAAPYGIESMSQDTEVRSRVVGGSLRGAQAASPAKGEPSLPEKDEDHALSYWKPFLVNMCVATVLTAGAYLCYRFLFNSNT
# Test: Inhibition of human PTP1B expressed in Escherichia coli BL21(DE3) cells
# How it was run: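 IC50 assay at 25 °C in 50 mM Bis–Tris HCl pH 6.3 with 2% glycerol, 0.1% Triton X-100, 4% DMSO, 4.5 mM DTT, 1.8 mM EDTA (final). DiFMUP substrate at Km (5 µM). Reaction started by adding PTP1B. DiFMU fluorescence (ex 360/em 460 nm) followed for 10 min. Initial rates Vi/Vo fitted semi-log to Vi = Vo/[1+([I]/IC50)^S]+B.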
SMILES,IC50,Ki
NS(=O)(=O)C(F)(F)c1cc(-c2ccc(CSCc3ccc(C(F)(F)S(=O)(=O)O)c(Br)c3)cc2)ccc1Br,6 µM,3.3 µM
NS(=O)(=O)C(F)(F)c1cc(-c2ccc(CSCc3ccc(C(F)(F)P(=O)(O)O)c(Br)c3)cc2)ccc1Br,0.03 µM,0.024 µM
NS(=O)(=O)c1cc(-c2ccc(CSCc3ccc(C(F)(F)S(=O)(=O)O)c(Br)c3)cc2)ccc1Br,13 µM,10.6 µM
NS(=O)(=O)c1cc(-c2ccc(CSCc3ccc(CS(=O)(=O)O)c(Br)c3)cc2)ccc1Br,19 µM,10.3 µM
O=P(O)(O)C(F)(F)c1ccc2ccccc2c1,35 µM,–
CC(C)C[C@H](NC(=O)[C@@H](Cc1cccc(CS(=O)(=O)O)c1)NC(=O)[C@H](CCC(=O)O)NC(=O)[C@H](CC(=O)O)NC(=O)[C@H](C)NC(=O)[C@@H](N)CC(=O)O)C(N)=O (H-DADE[X2]L-NH2),44 µM,–
CC(C)C[C@H](NC(=O)[C@@H](Cc1cccc(C(F)(F)S(=O)(=O)O)c1)NC(=O)[C@H](CCC(=O)O)NC(=O)[C@H](CC(=O)O)NC(=O)[C@H](C)NC(=O)[C@@H](N)CC(=O)O)C(N)=O (H-DADE[X1]L-NH2),10 µM,–
NS(=O)(=O)c1cc(-c2ccc(CSCc3ccc(C(F)(F)P(=O)(O)O)c(Br)c3)cc2)ccc1Br,0.006 µM,–
CC(C)C[C@H](NC(=O)[C@@H](Cc1cccc(C(F)(F)P(=O)(O)O)c1)NC(=O)[C@H](CCC(=O)O)NC(=O)[C@H](CC(=O)O)NC(=O)[C@H](C)NC(=O)[C@@H](N)CC(=O)O)C(N)=O (H-DADE[X3]L-NH2),–,0.024 µM

# — ChEMBL document CHEMBL1158163, “A re-examination of the difluoromethylenesulfonic acid group as a phosphotyrosine mimic for PTP1B inhibition” (Bioorg Med Chem, 2008)
